Paper PMC5306247 (European Journal of Drug Metabolism and Pharmacokinetics, 2016)
Where “and” joins values, the source holds several entries; their conditions need not be identical. Equal entries are not always repeated. Values belong to the molecule of their own block, whether it stands above or below them.

Columns and labels:
[1] = Clinical pharmacokinetics of CLP and its metabolites in plasma; type: in vivo, patients (human)
Outline: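 Caucasian patients scheduled for PCI or coronarography got 75 mg daily for 7 days, fasting. On day 7, plasma was sampled at 0.5, 1, 2, 3, 4, 6, 12 and 24 h (44 patients) or at 0.5 and 2 h only (38). Plasma was spiked with piroxicam, acetonitrile-precipitated, filtered, dried and reconstituted for HPLC–MS/MS. Quantifiable ranges were parent 0.25–5, derivatized thiol metabolites 0.25–50 and main metabolite 50–10,000 ng/mL. Tmax was taken directly from measured concentrations.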

[2] = test system: ADP-induced platelet aggregation; details: 75 mg CLP daily
[3] = in vivo; cited from earlier work
[4] = cited from earlier work
platelet aggregation = details: cited from earlier work
CYP3A4 = details: cited from earlier work

- Tmax ([1]; human, plasma, oral, 75 mg): 1 h
SMILES: COC(=O)[C@H](c1ccccc1Cl)N1CCc2sccc2C1 [CLP, Clopidogrel]
- median AUCagr for wt/wt genotype versus heterozygotes ([2]; samples 2–3 h after administration, p = 0.484): lower
- classification of patients by response to CLP ([2]; threshold for CLP resistance AUCagr above 486 AU*min): Almost all studied patients were classified as responders
- share of absorbed drug undergoing bioactivation pathway to thiol metabolite [3]: Approximately 15%
- patients treated with CLP who respond poorly to the drug [4]: 5–50%

SMILES: COC(=O)[C@H](c1ccccc1Cl)N1CCC(S)/C(=C\C(=O)O)C1 (stereo partly drawn) [H3]
- antiaggregation properties (platelet aggregation): only H4 exhibits antiaggregation properties

- time after CLP administration up to which concentrations were quantifiable ([1]; patients, 75 mg CLP daily, day 7, plasma): up to 24 h
SMILES: O=C(O)[C@H](c1ccccc1Cl)N1CCc2sccc2C1 [CLPM]

SMILES: COC(=O)C(c1ccccc1Cl)N1CCC(S)C(=CC(=O)O)C1 (stereo not drawn) [H4]
- antiaggregation properties (platelet aggregation): exhibits antiaggregation properties

SMILES: COC(=O)[C@H](c1ccccc1Cl)N1CCC2SC(=O)C=C2C1 (stereo partly drawn) [2-oxo-CLP]
- share of 2-oxo-CLP transformed into the thiol entities by CYP3A4 (CYP3A4): ~40% and 39.8%
